The target of assay [1] is T1, Androgen receptor (Homo sapiens) (UniProt P10275).
T1 sequence (whole entry): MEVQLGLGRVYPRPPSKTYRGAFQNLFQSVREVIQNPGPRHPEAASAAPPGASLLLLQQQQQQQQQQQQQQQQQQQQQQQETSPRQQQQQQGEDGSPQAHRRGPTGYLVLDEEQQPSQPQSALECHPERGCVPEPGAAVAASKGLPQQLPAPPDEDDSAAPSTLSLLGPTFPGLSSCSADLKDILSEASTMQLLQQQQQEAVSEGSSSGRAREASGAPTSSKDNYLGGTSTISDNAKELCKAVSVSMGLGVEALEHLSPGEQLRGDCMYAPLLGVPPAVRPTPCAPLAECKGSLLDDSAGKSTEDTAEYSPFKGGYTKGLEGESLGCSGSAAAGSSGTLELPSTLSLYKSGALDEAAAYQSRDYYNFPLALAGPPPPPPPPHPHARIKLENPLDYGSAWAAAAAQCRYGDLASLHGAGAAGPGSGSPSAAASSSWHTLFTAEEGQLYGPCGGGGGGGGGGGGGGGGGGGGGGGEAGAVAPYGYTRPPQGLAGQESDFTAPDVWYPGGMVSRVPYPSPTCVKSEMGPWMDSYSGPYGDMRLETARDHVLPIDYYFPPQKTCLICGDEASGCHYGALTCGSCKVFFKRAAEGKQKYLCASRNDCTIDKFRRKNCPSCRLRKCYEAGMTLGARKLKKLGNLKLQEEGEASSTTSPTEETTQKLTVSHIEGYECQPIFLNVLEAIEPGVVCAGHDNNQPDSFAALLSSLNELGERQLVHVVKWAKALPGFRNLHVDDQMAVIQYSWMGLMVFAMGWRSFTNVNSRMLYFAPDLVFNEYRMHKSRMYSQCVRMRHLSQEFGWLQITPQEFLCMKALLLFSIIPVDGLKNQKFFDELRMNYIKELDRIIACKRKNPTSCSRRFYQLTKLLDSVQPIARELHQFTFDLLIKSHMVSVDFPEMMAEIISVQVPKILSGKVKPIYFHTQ
The assay can be described thus: Agonist activity at wild type AR expressed in […] SC cells assessed as effect on cell proliferation by WST-8 assay. Format: cell-based. On the technique in general: Formazan colour is commonly taken as a measure of viable cells.

In another assay the test system is PC-3. Briefly: Cytotoxicity against androgen-independent human PC3 cells assessed as inhibition of cell proliferation after 3 days by WST-8 assay. The class given is functional, cell-based.
Another assay has as its target T2, Androgen receptor (Homo sapiens, UniProt P10275).
T2 sequence (P10275 whole entry): T1 sequence (whole entry)
The assay can be described thus: Displacement of [3H]-DHT from human GST fused AR-LBD (627 to 919 amino acids) transfected in Escherichia coli HB 101 after 15 hrs by liquid scintillation counting assay. A digest of the protocol:
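Crude sonicated lysate in TEGDM was diluted to 0.3-0.5 mg/mL protein. Incubation was in the dark at 4°C for 15 h with 4 nM [3H]-DHT and 1 µM triamcinolone acetonide (final). Free ligand was removed with dextran/γ-globulin-coated charcoal, and the supernatant counted by liquid scintillation; ≥duplicate.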
Background: Loss of bound radioactivity is the signal in a displacement assay; it reports binding, not function.

Each structure is given as a SMILES string. Activity calls are given as the source filed them. No cut-off for these calls is given here.

By IC50 is commonly meant the concentration that inhibits the measured activity by half.

In the case of `O=[N+]([O-])c1ccc(Cc2nnc(O)c3ccccc23)cc1`, the result in assay [1] was inactive.

Turning to `O=C(Nc1ccc(Cc2n[nH]c(=O)c3ccccc23)cc1)C(F)(F)F`, in assay [1], the result was inactive.

For the compound `CNc1ccc(Cc2n[nH]c(=O)c3ccccc23)cc1`, the outcome in assay [1] was inactive.

On to `CCN(CC)c1ccccc1Cc1n[nH]c(=O)c2ccccc12`, for which the result in assay [1] was inactive.

As for `O=c1[nH]nc(Cc2c(F)cccc2F)c2ccccc12`, in assay [1], the outcome was inactive.

Take `CC(=O)Nc1ccc(Cc2n[nH]c(=O)c3ccccc23)cc1`: the outcome in assay [1] was inactive.

Take `CCNc1ccccc1Cc1n[nH]c(=O)c2ccccc12`: the outcome in assay [1] was inactive.

For `CN(C)c1ccc(Cc2n[nH]c(=O)c3ccccc23)cc1`, the result in assay [1] was inactive.

On to `O=c1[nH]nc(Cc2ccccc2)c2ccccc12`, for which the result in assay [1] was inactive.

For the compound `CNc1ccccc1Cc1n[nH]c(=O)c2ccccc12`, the outcome in assay [1] was inactive.

For `CC(=O)Nc1ccccc1Cc1n[nH]c(=O)c2ccccc12`, the result in assay [1] was inactive.

With `COc1ccccc1Cc1n[nH]c(=O)c2ccccc12`, the result in assay [1] was inactive.

In the case of `O=C(Nc1ccccc1Cc1n[nH]c(=O)c2ccccc12)C(F)(F)F`, in assay [1], the result was inactive.

In the case of `O=c1[nH]nc(Cc2c(Cl)ccc(Cl)c2Cl)c2ccccc12`, the inhibition result in the assay with PC-3 is “inactive”. This compound also showed a half-maximal inhibitory concentration (IC50) on Androgen receptor of 56.7 µM. For the same compound, the result in assay [1] was inactive.

Consider `CCNc1ccc(Cc2n[nH]c(=O)c3ccccc23)cc1`, for which the result in assay [1] was inactive.

Turning to `O=c1[nH]nc(Cc2c(Cl)cccc2Cl)c2ccccc12`, the inhibition entry with PC-3 was “inactive”. In addition, the IC50 at Androgen receptor came out at 10.9 µM. Moreover, the outcome in assay [1] was inactive.

Turning to `Nc1ccccc1Cc1n[nH]c(=O)c2ccccc12`, in the assay on PC-3, the inhibition entry is “inactive”. Moreover, the half-maximal inhibitory concentration (IC50) on Androgen receptor was 45.2 µM. The result in assay [1] was inactive.

For `O=c1[nH]nc(Cc2ccccc2[N+](=O)[O-])c2ccccc12`, in the assay with PC-3, the inhibition result is “inactive”. The compound further yielded an IC50 at Androgen receptor of over 100 µM. The result in assay [1] was inactive.

As for `O=c1[nH]nc(Cc2ccccc2F)c2ccccc12`, the result in assay [1] was inactive.

For `O=c1[nH]nc(Cc2ccccc2C(F)(F)F)c2ccccc12`, the outcome in assay [1] was inactive.

`CS(=O)(=O)Nc1ccccc1Cc1n[nH]c(=O)c2ccccc12`: in assay [1], the result was inactive.

Consider `Nc1ccc(Cc2n[nH]c(=O)c3ccccc23)cc1`, for which the outcome in assay [1] was inactive.

As for `Cc1ccccc1Cc1n[nH]c(=O)c2ccccc12`, in assay [1], the result was inactive.

Take `Oc1nnc(Cc2ccccc2Cl)c2ccccc12`: the inhibition result in the assay on PC-3 is “inactive”. Besides, the half-inhibitory concentration (IC50) at Androgen receptor turned out to be 85.4 µM. In assay [1], the result was inactive.

For the compound `CCN(CC)c1ccc(Cc2n[nH]c(=O)c3ccccc23)cc1`, the outcome in assay [1] was inactive.

For the compound `Cc1cccc(C)c1Cc1n[nH]c(=O)c2ccccc12`, the inhibition result in the assay with PC-3 was “inactive”. The same compound displayed an IC50 at Androgen receptor of 84.3 µM. Further, in assay [1], the result was inactive.

On to `CC(C)(O)C(=O)Nc1ccc([N+](=O)[O-])c(C(F)(F)F)c1`, for which the result in assay [1] was inactive.

Turning to `O=C(O)c1ccccc1Cc1n[nH]c(=O)c2ccccc12`, the result in assay [1] was inactive.

As for `CS(=O)(=O)Nc1ccc(Cc2n[nH]c(=O)c3ccccc23)cc1`, the result in assay [1] was inactive.

As for `CN(C)c1ccccc1Cc1n[nH]c(=O)c2ccccc12`, the result in assay [1] was inactive.

(Values after ChEMBL document CHEMBL3621051, “Design and synthesis of 4-benzyl-1-(2H)-phthalazinone derivatives as novel androgen receptor antagonists” (Eur J Med Chem, 2015).)
